Bioassay records from PubChem.
Shown are actives, neighbours in structure and some others; about 2.3% of the full set was active somewhere.
LMPTP inh = LMPTP phosphatase inhibitors, primary screen, biochemical, fluorescence intensity, uHTS | inhibition, % at 20 µM | recombinant LMPTP-A, OMFP fluorogenic substrate | 360,000 compounds, 0.22% hits | AID 651560, 2012;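 active = compounds that cut the enzyme signal by at least half of the control window in the single-dose screen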
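Test system: LMPTP-A phosphatase enzyme; input: 0.625 nM LMPTP-A final; reagent: OMFP substrate, 400 µM final; compound dosing: 20 µM single dose, 3% DMSO; incubation: 50 min dark incubation at room temperature; measured by: endpoint fluorescence intensity from OMFP dephosphorylation; measure: % inhibition relative to no-enzyme and uninhibited control wells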
Rpn11 block = Rpn11 (PSMD14) deubiquitinase inhibitors, primary screen, biochemical, fluorescence polarization, uHTS; AID 588493, 2011; 360,000 compounds, 0.59% hits; 26S proteasome non-ATPase regulatory subunit 14 (Homo sapiens), O00487; inhibition, % at 20 µM; human 26S proteasome, Ub4-pepOG fluorescence polarization; 20S core pre-blocked with epoxomicin;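 active = inhibition at 20 µM, scaled to each plate's controls, above about 33%, limit read from the data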
Target sequence (O00487 whole entry, looked up): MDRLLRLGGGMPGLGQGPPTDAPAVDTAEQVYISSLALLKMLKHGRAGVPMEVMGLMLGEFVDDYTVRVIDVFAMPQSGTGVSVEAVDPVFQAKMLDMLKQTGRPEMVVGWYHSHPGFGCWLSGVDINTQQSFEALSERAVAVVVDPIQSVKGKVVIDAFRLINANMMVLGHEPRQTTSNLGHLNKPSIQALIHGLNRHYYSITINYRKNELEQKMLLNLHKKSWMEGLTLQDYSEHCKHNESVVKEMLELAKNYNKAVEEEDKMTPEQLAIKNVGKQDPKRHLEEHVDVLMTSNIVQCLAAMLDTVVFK
Scp1 inh = Scp-1 phosphatase inhibitors, primary screen, biochemical, colorimetric, uHTS | Recombinant Scp1, phosphopeptide, malachite green phosphate absorbance | inhibition, % at 20 µM | 340,000 compounds, 0.88% hits;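 active = inhibition above about 50% at 20 µM, limit read from the data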
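Test system: SCP-1 phosphatase catalytic domain, residues 76-261 | Compound dosing: One concentration, 20 µM, with 1.0% DMSO | Schedule: 45 min room-temperature reaction, 5 min colour, 30 min stabiliser | Detection: Absorbance at 630 nm | Read-out basis: % inhibition of SCP-1 phosphate liberation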
SUMO1 PPI mod = modulators of SUMO1 protein-protein interactions, primary screen, biochemical, uHTS | SUMO1 binding to a labelled peptide, TR-FRET, 1 h | inhibition, % at 20 µM | 360,000 compounds, 0.33% hits | AID 602429, 2012; in the data active = inhibition above about 37%
Target sequence (P63165 whole entry, looked up): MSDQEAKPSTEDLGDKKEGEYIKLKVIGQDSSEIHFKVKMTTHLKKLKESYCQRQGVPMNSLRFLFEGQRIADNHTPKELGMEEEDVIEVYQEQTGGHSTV
DNMT1 inh = human DNMT1 methyltransferase inhibitors, primary screen, biochemical, molecular beacon, fluorescence, HinP1I cleavage, uHTS; DNA (cytosine-5)-methyltransferase 1 (Homo sapiens), P26358; inhibition (reported as % activation of signal), % at 10 µM; 360,000 compounds, 0.83% hits; AID 588458, 2011; in the data active = inhibition above about 50%
STEP block = STEP phosphatase inhibitors, primary screen, biochemical, fluorescence intensity, uHTS | Tyrosine-protein phosphatase non-receptor type 5 (Homo sapiens), P54829 | recombinant STEP, OMFP fluorogenic substrate | inhibition, % at 20 µM | 360,000 compounds, 0.25% hits | AID 588621, 2011;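 active = inhibition at 20 µM, scaled per plate between control wells, above about 37%, limit read from the data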
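Measure: Control-normalized % inhibition with plate pattern correction | Test system: STEP phosphatase, cell-free reaction | Medium: pH 6.0 Bis-Tris with DTT and Tween 20 | Technique: Fluorescence, 480/540 nm | Times: Reaction 20 min, ambient temperature | Doses: Single compound dose of 20 µM, 1% DMSO final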
Of the large screens only hits and unclear results are named; the others gave an inactive call.

CCCCn1nc(NC(=O)COC)c2cc3ccc(C)cc3nc21	Scp1 inh 51.9
Cc1noc(C)c1S(=O)(=O)Nc1ccc2c(c1)C(=O)N([C@H](C)CO)C[C@H](C)[C@@H](CN(C)C(=O)Nc1ccccc1)O2	Scp1 inh 79.3
C[n+]1ccccc1/C=C/c1ccccc1Cl	Scp1 inh 98.2
CC(=O)Nc1ccc(S(=O)(=O)Nc2cccc(-n3cnnn3)c2)cc1	none
Cc1ccccc1NC1=C/C(=N\S(=O)(=O)c2ccc(C(=O)O)cc2)c2ccccc2C1=O	SUMO1 PPI mod 69, DNMT1 inh 72
CCNC(=O)N(C)C[C@H]1N[C@@](CC)(C(=O)OC)[C@H]2C(=O)N(C)C(=O)[C@@H]12	none
CCCN(CCC)CCCNC(=O)Cn1cnc2sc(C)c(S(=O)(=O)N3CCOCC3)c2c1=O	none
Nc1nc(N)nc(-c2ccc(Cl)c(Cl)c2)n1	none
O=C(/C=C/c1cn(CC(O)CN2CCCCC2)c2ccccc12)c1ccccc1 (configuration not stated)	Rpn11 block 42
CN(C)c1ccc(NC(=S)c2ccc3ccccc3n2)cc1	STEP block 68
COc1ccccc1S(=O)(=O)NCc1ccc(C(=O)NC2CCC(O)CC2)cc1 (configuration not stated)	none
CC[n+]1ccccc1/C=C1\Sc2ccc(C)cc2N1C	Scp1 inh 79.4
CC(=O)C1=C(O)C(=O)N(c2ccc(O)cc2)C1c1ccccc1Cl (configuration not stated)	none
COc1ccc(/C=C2\SC(=S)N(CCC(=O)Nc3ccccc3C(=O)O)C2=O)cc1	none
NC(=O)c1cc(S(=O)(=O)NCCCc2ccccc2)cs1	none
CC(C)n1cnc2c(Nc3ccc(C(=O)O)cc3)nc(Cl)nc21	none
CCC1CCCCN1CCCNC(=O)CN1C(=O)COc2ccc(S(=O)(=O)N3CCC(C)CC3)cc21 (configuration not stated)	SUMO1 PPI mod 40.2
O=C(O)c1ccc(N2C(=O)/C(=C/c3ccc(-c4ccc([N+](=O)[O-])cc4)o3)C=C2c2ccccc2)cc1	LMPTP inh 79, Rpn11 block 78, Scp1 inh 66, SUMO1 PPI mod 103, DNMT1 inh 81, STEP block 87
CCCCC(CC)CN=C(N)NC(N)=NCCCCCCN=C(N)NC(N)=NCC(CC)CCCC (configuration not stated)	Rpn11 block 101.6, SUMO1 PPI mod 86.0
C=CCCC(=O)Nc1nc(C)c(-c2csc(Nc3cccc(OC)c3)n2)s1	SUMO1 PPI mod 77.9
O=C(N/N=C/C(Br)=C/c1ccccc1)c1n[nH]c2c1CCC2	DNMT1 inh 57.3
O=C1N/C(=N/S(=O)(=O)Cc2ccccc2)S/C1=C/c1ccc2c(c1)OCO2	none
N#Cc1c(-c2ccccc2)cc(C2CC2)nc1N	none
CC(=O)Nc1cc(-c2cccc(NS(C)(=O)=O)c2)cn2c(-c3cccc(C(F)(F)F)c3)cnc12	none (no result: Scp1 inh)
O=C1C=C(NCc2ccccc2)c2ccccc2C1=O	SUMO1 PPI mod 43.7, DNMT1 inh 84.4
COc1ccc2c(c1)sc(=N)n2C	none
CCOC(=O)C(=O)NCc1ccc(/C=C2/N=C(C)C(C(=O)OCC)=C2O)o1	none
O=[N+]([O-])c1ccc(C(O)CN2CCN(c3ccccc3)CC2)cc1 (configuration not stated)	none
CCOc1ccc(C(c2c(C)[nH][nH]c2=O)c2c(C)[nH][nH]c2=O)cc1OC	none
CC1=Nc2ccccc2/C1=C/c1sc(=N)n(-c2nccs2)c1O	Rpn11 block 89.2
CC(=O)/C=C1\OCc2ccccc21	none (no result: Rpn11 block, Scp1 inh, DNMT1 inh, STEP block)
COc1ccc2c(c1)c(=O)oc1c(C)c(OCC(=O)N3CCc4ccccc4C3)ccc12	none
